# Measurements as given in ChEMBL document CHEMBL2040849, “Synthesis and antimicrobial evaluation of 3-methanone-6-substituted-benzofuran derivatives” (2012).
# Tested on: Escherichia coli
# Assay: Antibacterial activity against Escherichia coli ATCC 11303 after 24 hrs by microtiter broth dilution method
# Format: functional
# Settings: ATCC 11303, 24 h
# Outline: (§1)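 Compounds dissolved in DMSO and serially diluted by microtiter broth dilution following NCCLS guidance. Plates incubated at 37 °C for 24 h. MIC80 (ug/mL) taken as the lowest concentration inhibiting visible growth. Ceftazidime, cefotaxime, cefradine and sodium penicillin served as reference drugs.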
row,Compound,MIC80 [µg/mL]
1,c1ccc(COc2ccc3cc(-c4ccccc4)oc3c2)cc1,> 200
2,COc1ccc(-c2cc3ccc(OCc4ccccc4)cc3o2)cc1,> 200
3,Cc1ccc(-c2cc3ccc(OCc4ccccc4)cc3o2)o1,> 200
4,Oc1ccc2cc(-c3ccccc3)oc2c1,6.25
5,COc1ccc(-c2cc3ccc(O)cc3o2)cc1,3.12
6,Cc1ccc(-c2cc3ccc(O)cc3o2)o1,3.12
7,Cc1oc(-c2ccccc2)nc1CCOc1ccc2cc(-c3ccccc3)oc2c1,> 200
8,COc1ccc(-c2cc3ccc(OCCc4nc(-c5ccccc5)oc4C)cc3o2)cc1,> 200
9,CC(=O)c1c(-c2ccc(C)o2)oc2cc(OCCc3nc(-c4ccccc4)oc3C)ccc12,> 200
10,COc1ccc(-c2oc3cc(OCCc4nc(-c5ccccc5)oc4C)ccc3c2C(C)=O)cc1,> 200

# Tested on: Staphylococcus aureus
# Assay: Antibacterial activity against methicillin-resistant Staphylococcus aureus ATCC 700699 after 24 hrs by microtiter broth dilution method
# Format: functional
# Settings: ATCC 700699, 24 h
# Outline: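 Compounds dissolved in DMSO and serially diluted in microtiter broth following NCCLS guidance. Plates were incubated at 37 °C for 24 h. MIC80 was read as the lowest concentration inhibiting visible growth of the organism, in µg/mL.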
row,Compound,MIC80 [µg/mL]
1,c1ccc(COc2ccc3cc(-c4ccccc4)oc3c2)cc1,> 200
2,COc1ccc(-c2cc3ccc(OCc4ccccc4)cc3o2)cc1,> 200
3,Cc1ccc(-c2cc3ccc(OCc4ccccc4)cc3o2)o1,12.5
4,Oc1ccc2cc(-c3ccccc3)oc2c1,1.56
5,COc1ccc(-c2cc3ccc(O)cc3o2)cc1,0.78
6,Cc1ccc(-c2cc3ccc(O)cc3o2)o1,3.12
7,Cc1oc(-c2ccccc2)nc1CCOc1ccc2cc(-c3ccccc3)oc2c1,> 200
8,COc1ccc(-c2cc3ccc(OCCc4nc(-c5ccccc5)oc4C)cc3o2)cc1,> 200
9,CC(=O)c1c(-c2ccc(C)o2)oc2cc(OCCc3nc(-c4ccccc4)oc3C)ccc12,> 200
10,COc1ccc(-c2oc3cc(OCCc4nc(-c5ccccc5)oc4C)ccc3c2C(C)=O)cc1,> 200

# Tested on: Staphylococcus aureus
# Assay: Antibacterial activity against Staphylococcus aureus ATCC 29213 after 24 hrs by microtiter broth dilution method
# Format: functional
# Settings: ATCC 29213, 24 h
# Outline: as §1
row,Compound,MIC80 [µg/mL]
1,c1ccc(COc2ccc3cc(-c4ccccc4)oc3c2)cc1,100
2,COc1ccc(-c2cc3ccc(OCc4ccccc4)cc3o2)cc1,> 200
3,Cc1ccc(-c2cc3ccc(OCc4ccccc4)cc3o2)o1,> 200
4,Oc1ccc2cc(-c3ccccc3)oc2c1,6.25
5,COc1ccc(-c2cc3ccc(O)cc3o2)cc1,1.56
6,Cc1ccc(-c2cc3ccc(O)cc3o2)o1,1.56
7,Cc1oc(-c2ccccc2)nc1CCOc1ccc2cc(-c3ccccc3)oc2c1,> 200
8,COc1ccc(-c2cc3ccc(OCCc4nc(-c5ccccc5)oc4C)cc3o2)cc1,> 200
9,CC(=O)c1c(-c2ccc(C)o2)oc2cc(OCCc3nc(-c4ccccc4)oc3C)ccc12,> 200
10,COc1ccc(-c2oc3cc(OCCc4nc(-c5ccccc5)oc4C)ccc3c2C(C)=O)cc1,> 200

# Tested on: Bacillus subtilis
# Assay: Antibacterial activity against Bacillus subtilis ATCC 33712 after 24 hrs by microtiter broth dilution method
# Format: functional
# Settings: ATCC 33712, 24 h
# Outline: as §1
row,Compound,MIC80 [µg/mL]
1,c1ccc(COc2ccc3cc(-c4ccccc4)oc3c2)cc1,100
2,COc1ccc(-c2cc3ccc(OCc4ccccc4)cc3o2)cc1,> 200
3,Cc1ccc(-c2cc3ccc(OCc4ccccc4)cc3o2)o1,> 200
4,Oc1ccc2cc(-c3ccccc3)oc2c1,3.12
5,COc1ccc(-c2cc3ccc(O)cc3o2)cc1,1.56
6,Cc1ccc(-c2cc3ccc(O)cc3o2)o1,1.56
7,Cc1oc(-c2ccccc2)nc1CCOc1ccc2cc(-c3ccccc3)oc2c1,> 200
8,COc1ccc(-c2cc3ccc(OCCc4nc(-c5ccccc5)oc4C)cc3o2)cc1,50
9,CC(=O)c1c(-c2ccc(C)o2)oc2cc(OCCc3nc(-c4ccccc4)oc3C)ccc12,> 200
10,COc1ccc(-c2oc3cc(OCCc4nc(-c5ccccc5)oc4C)ccc3c2C(C)=O)cc1,> 200

# Tested on: Pseudomonas aeruginosa
# Assay: Antibacterial activity against Pseudomonas aeruginosa ATCC 49189 after 24 hrs by microtiter broth dilution method
# Format: functional
# Settings: ATCC 49189, 24 h
# Outline: as §1
row,Compound,MIC80 [µg/mL]
1,c1ccc(COc2ccc3cc(-c4ccccc4)oc3c2)cc1,100
2,COc1ccc(-c2cc3ccc(OCc4ccccc4)cc3o2)cc1,> 200
3,Cc1ccc(-c2cc3ccc(OCc4ccccc4)cc3o2)o1,> 200
4,Oc1ccc2cc(-c3ccccc3)oc2c1,0.78
5,COc1ccc(-c2cc3ccc(O)cc3o2)cc1,1.56
6,Cc1ccc(-c2cc3ccc(O)cc3o2)o1,0.78
7,Cc1oc(-c2ccccc2)nc1CCOc1ccc2cc(-c3ccccc3)oc2c1,> 200
8,COc1ccc(-c2cc3ccc(OCCc4nc(-c5ccccc5)oc4C)cc3o2)cc1,> 200
9,CC(=O)c1c(-c2ccc(C)o2)oc2cc(OCCc3nc(-c4ccccc4)oc3C)ccc12,> 200
10,COc1ccc(-c2oc3cc(OCCc4nc(-c5ccccc5)oc4C)ccc3c2C(C)=O)cc1,> 200
